The results in this text go back to publication PMC3288537 (ACS Chemical Biology, 2011).

A word on the IC50: it is the point on the concentration scale where inhibition reaches its midpoint.

SMILES strings stand for the structures.

In data set [1] the test system is ERK1/2 and p38 phosphorylation in Jurkat TAg T cells. Kind of data set: Immunoblot of pERK1/2, pp38 and pMEK in TCR-stimulated Jurkat TAg T cells. The data set is classed as cell-based, human. Summed up: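 Jurkat TAg T cells preincubated with test compound or DMSO (0.2% in time course) for 45 min at 37°C, then stimulated with OKT3 at 500 ng mL-1 for 5 min. Cells lysed at once, or washed and held in fresh RPMI 1640 for set times. Immunoblotted for phospho-ERK1/2, p38 and MEK; bands normalised to total protein (time course also to GAPDH). Mean ± SEM; Student's t-test; 3–4 independent experiments.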
On the technique in general: A western blot detects proteins with antibodies after separation by electrophoresis.

The target of data set [2] is T1, SHP2 (Homo sapiens, UniProt Q06124).
T1 sequence (Q06124 1-593): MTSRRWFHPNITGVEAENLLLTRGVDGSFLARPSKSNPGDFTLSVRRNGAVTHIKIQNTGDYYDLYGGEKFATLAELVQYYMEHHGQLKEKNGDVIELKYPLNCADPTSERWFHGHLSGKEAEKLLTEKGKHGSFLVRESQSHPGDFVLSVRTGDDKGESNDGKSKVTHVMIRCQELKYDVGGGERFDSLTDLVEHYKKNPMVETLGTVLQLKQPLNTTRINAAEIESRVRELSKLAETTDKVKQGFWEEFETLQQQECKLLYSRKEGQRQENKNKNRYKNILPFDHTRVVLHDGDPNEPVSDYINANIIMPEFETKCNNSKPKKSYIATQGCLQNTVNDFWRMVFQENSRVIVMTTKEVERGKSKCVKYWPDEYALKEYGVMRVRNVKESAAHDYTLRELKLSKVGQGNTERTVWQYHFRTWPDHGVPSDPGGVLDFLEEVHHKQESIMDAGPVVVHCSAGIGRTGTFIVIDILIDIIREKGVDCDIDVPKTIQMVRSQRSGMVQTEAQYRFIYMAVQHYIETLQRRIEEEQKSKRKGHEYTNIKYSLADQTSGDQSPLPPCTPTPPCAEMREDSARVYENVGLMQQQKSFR
Kind of data set: Dose-response OMFP phosphatase assay, SHP2. It counts as biochemical. As to conditions: read-out: IC50 SHP2; OMFP substrate. Summed up:
(§1)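 Ten-point 2-fold dilution series of test compound prepared in DMSO. Fluorescence (ex 485/em 528 nm) read in kinetic mode over 10 min; progress-curve slopes taken as activity. IC50 by nonlinear regression (sigmoidal, variable slope).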

For data set [3], the target named is T2, PTP-SL (Homo sapiens, UniProt Q15256).
T2 sequence (Q15256 22-657): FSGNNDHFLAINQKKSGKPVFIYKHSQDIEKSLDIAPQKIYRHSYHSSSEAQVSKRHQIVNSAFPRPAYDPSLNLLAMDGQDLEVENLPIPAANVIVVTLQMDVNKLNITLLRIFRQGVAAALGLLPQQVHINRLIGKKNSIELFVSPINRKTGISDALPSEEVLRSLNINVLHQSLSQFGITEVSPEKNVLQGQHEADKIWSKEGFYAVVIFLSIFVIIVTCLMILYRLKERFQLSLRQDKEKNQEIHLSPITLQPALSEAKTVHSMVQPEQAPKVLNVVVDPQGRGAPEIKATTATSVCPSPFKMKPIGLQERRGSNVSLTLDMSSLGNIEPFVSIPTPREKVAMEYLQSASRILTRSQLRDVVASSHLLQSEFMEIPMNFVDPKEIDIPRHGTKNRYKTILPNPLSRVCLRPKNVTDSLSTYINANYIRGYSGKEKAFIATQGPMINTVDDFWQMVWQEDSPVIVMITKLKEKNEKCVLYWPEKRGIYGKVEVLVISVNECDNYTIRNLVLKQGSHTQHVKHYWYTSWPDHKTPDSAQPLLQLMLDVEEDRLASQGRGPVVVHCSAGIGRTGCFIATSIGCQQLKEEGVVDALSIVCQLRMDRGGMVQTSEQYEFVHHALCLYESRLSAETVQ
Kind of data set: Dose-response OMFP phosphatase assay, PTP-SL. It counts as biochemical. The conditions noted are these: read-out: IC50 PTP-SL; OMFP substrate.

Data set [4] concerns the target T3, HePTP (Homo sapiens, UniProt P35236).
T3 sequence (P35236 1-360): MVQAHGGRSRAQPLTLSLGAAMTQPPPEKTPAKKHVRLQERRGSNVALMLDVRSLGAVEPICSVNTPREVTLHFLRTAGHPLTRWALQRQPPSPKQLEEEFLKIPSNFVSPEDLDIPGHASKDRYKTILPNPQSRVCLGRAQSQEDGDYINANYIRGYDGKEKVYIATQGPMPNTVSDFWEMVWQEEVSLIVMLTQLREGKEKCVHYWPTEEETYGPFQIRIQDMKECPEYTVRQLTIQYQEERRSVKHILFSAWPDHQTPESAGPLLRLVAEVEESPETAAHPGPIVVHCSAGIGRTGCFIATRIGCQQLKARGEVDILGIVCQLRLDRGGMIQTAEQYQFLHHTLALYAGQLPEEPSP
The data set is described as follows: Michaelis-Menten kinetic studies with OMFP. It counts as biochemical. The conditions noted are these: various inhibitor and substrate concentrations. The method in brief: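 Started by adding OMFP at 0–400 μM. Initial rates read by fluorescence (ex 485/em 528 nm), corrected with no-enzyme controls. Eadie-Hofstee plots drawn; competing models compared by AICc.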

Data set [5] concerns the target T4, HePTP-DM (K105A/T106A double mutant) (Homo sapiens, UniProt P35236, K126A/T127A).
T4 sequence (P35236 22-360 K126A/T127A limits assumed): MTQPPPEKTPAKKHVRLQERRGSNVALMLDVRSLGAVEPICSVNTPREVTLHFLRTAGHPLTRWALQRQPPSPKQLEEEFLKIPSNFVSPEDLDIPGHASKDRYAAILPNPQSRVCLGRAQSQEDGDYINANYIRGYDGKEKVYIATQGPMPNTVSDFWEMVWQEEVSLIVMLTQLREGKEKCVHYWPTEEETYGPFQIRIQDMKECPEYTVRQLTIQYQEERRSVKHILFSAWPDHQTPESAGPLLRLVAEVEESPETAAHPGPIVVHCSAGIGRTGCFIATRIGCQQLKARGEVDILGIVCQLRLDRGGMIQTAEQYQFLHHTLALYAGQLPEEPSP
Kind of data set: Dose-response OMFP phosphatase assay, HePTP K105A/T106A double mutant. The data set is classed as biochemical. As to conditions: read-out: IC50 HePTP-DM.

Data set [6] is described as follows: Tissue concentration. The data set is classed as in vivo, C57B6 mice. The conditions noted are these: mice.
In data set [7] the target is SHP1 (Homo sapiens, UniProt P29350). Kind of data set: Dose-response OMFP phosphatase assay, SHP1. It counts as biochemical. As to conditions: read-out: IC50 SHP1; OMFP substrate. Summed up: as §1
Setting [8] is: 4 μM preincubation, before TCR stimulation, stimulated DMSO = 100%.
[9] abbreviates: 4 μM, OKT3 stimulation, DMSO = 100%.
Where [10] appears, read: 4 μM, up to 2 h after TCR stimulation.
Where [11] appears, read: 40 μM, 45 min preincubation, OKT3 5 min, vs DMSO.

SHP1, sequence (P29350 whole entry): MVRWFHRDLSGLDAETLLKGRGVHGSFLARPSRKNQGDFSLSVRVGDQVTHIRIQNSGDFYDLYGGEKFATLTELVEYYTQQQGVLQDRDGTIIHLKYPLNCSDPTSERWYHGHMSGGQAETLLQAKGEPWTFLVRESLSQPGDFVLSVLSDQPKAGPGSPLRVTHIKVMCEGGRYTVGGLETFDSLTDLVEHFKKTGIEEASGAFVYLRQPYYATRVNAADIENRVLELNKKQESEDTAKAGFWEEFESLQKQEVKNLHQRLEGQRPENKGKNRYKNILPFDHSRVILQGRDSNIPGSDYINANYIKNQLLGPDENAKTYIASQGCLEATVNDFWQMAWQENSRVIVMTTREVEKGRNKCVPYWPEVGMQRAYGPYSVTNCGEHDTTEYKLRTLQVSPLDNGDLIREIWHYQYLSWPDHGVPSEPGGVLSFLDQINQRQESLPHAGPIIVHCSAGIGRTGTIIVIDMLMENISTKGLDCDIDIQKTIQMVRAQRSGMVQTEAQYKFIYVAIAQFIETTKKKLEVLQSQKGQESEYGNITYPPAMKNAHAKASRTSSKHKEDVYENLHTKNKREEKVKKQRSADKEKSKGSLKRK

Turning to `O=C(O)c1ccccc1-c1ccc(/C=c2\sc3nc4cc(Br)cnc4n3c2=O)o1` [Compound 1], in data set [1] (setting [8]), the “basal pERK1/2 phosphorylation level” value is 22.0 ± 2.5% and the “basal pp38 phosphorylation level” value came to 55.0 ± 5.8%. For the same compound, in data set [1] (setting [9]), the “pERK1/2 level after TCR stimulation” value is on record as 134.3 ± 4.9% and the “pp38 level after TCR stimulation” value turned out to be 125.5 ± 4.0%. In addition, in data set [1] (setting [10]), the “time course of pERK1/2 levels after stimulation” value is “remained constant up to 1 h after stimulation” and the “time course of pp38 levels after stimulation” value was “remained unchanged”. In data set [1] (setting [11]), the pERK1/2 levels result was “augmented”, the “pMEK levels (activation of MEK)” value is “unchanged” and the pp38 levels result is “augmented”. The “pMEK levels in dose-response” value in data set [1] (concentrations as high as 40 μM) is given as “not affected”. Also, in data set [2], the IC50 came to 1100 nM. Besides, the IC50 in data set [3] was 1100 nM. Also, the inhibition pattern entry in data set [4] is recorded as “mixed inhibition pattern”. The IC50 in data set [5] stood at 6600 nM. In data set [6] (i.p.), the blood-brain-barrier crossing result was “does not appear to cross the BBB” and the “concentration in the spleen tissue” value is below 500 nM. For the same compound, the compound in cerebellum entry in data set [6] (i.p. 3 or 5 mg/kg, 3 h) is “could not be detected”. Also, the “compound in brain tissue” value in data set [6] (i.p. 3 or 5 mg/kg, 3 h, detection limit ~1 nM) is “could not be detected”. In data set [6] (i.p., 6 h after injection), this compound showed a concentration in splenocytes of 265 ± 119 nM. Also, the IC50 in data set [7] worked out at 2500 nM.
